Paper PMC3722612 (Archives of biochemistry and biophysics, 2013)

What was measured:
[1] = system: CC(=O)N[C@H]1[C@@H](OP(=O)(O)OP(=O)(O)OC[C@H]2O[C@@H](n3ccc(=O)[nH]c3=O)[C@H](O)[C@@H]2O)O[C@H](C)[C@@H](N)[C@@H]1O; assay: purified protein; details: conditions not stated separately for this enzyme
[2] = system: CC(=O)SCCNC(=O)CCNC(=O)[C@H](O)C(C)(C)COP(=O)(O)OP(=O)(O)OC[C@H]1O[C@@H](n2cnc3c(N)ncnc32)[C@H](O)[C@@H]1OP(=O)(O)O; assay: purified protein; details: conditions not stated separately for this enzyme
[3] = biological target: WeeH (Acinetobacter baumannii, UniProt V5RC66); assay: radioactive transfer to Und-P, organic extraction; assay type: biochemical; details: undecaprenyl phosphate, 50 mM MgCl2, 30 mM Tris-acetate pH 8.0, 1% Triton X-100, 3% DMSO, 25 °C
[4] = system: WeeI; assay: continuous DTNB; assay type: biochemical, Acinetobacter baumannii; details: AcCoA saturating, 5 mM MgCl2, 50 mM HEPES pH 7.4, 25 °C
In short: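 AcCoA and UDP-4-amino varied separately, the other held saturating; AcCoA Km taken at 4 mM UDP-4-amino. Initial rates from the linear portion over 5 min; duplicates; background without UDP-4-amino subtracted.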

[5] = system: CC(=O)N[C@H]1[C@@H](OP(=O)(O)OP(=O)(O)OC[C@H]2O[C@@H](n3ccc(=O)[nH]c3=O)[C@H](O)[C@@H]2O)O[C@H](C)C(=O)[C@@H]1O; assay: purified protein; details: conditions not stated separately for this enzyme
[6] = system: N[C@@H](CCC(=O)O)C(=O)O; assay: purified protein; details: conditions not stated separately for this enzyme

Molecule | Km [1] | kcat [1] | kcat/Km [1] | Km [2] | kcat [2] | kcat/Km [2] | other results
PglD (Campylobacter jejuni subsp. jejuni NCTC 11168 = ATCC 700819) | 311 ± 23 µM | 12000 ± 380 s⁻¹ | 4e+07 M⁻¹ s⁻¹ | 194 ± 30 µM | 11000 ± 500 s⁻¹ | 5.5e+07 M⁻¹ s⁻¹ | –
CC(=O)N[C@H]1[C@@H](OP(=O)(O)OP(=O)(O)OC[C@H]2O[C@@H](n3ccc(=O)[nH]c3=O)[C@H](O)[C@@H]2O)O[C@H](C)[C@@H](NC(C)=O)[C@@H]1O [UDP-diNAcBac, UDP-2,4-diacetamido-2,4,6-trideoxy-α-D-glucose] | – | – | – | – | – | – | radioactive transfer to Und-P, organic extraction [3]: This phosphoglycosyltransferase exhibited clear selectivity for UDP-diNAcBac over all other UDP-sugars
PglB-ATD (Neisseria gonorrhoeae FA 1090) | 192 ± 26 µM | 2000 ± 82 s⁻¹ | 1e+07 M⁻¹ s⁻¹ | 338 ± 47 µM | 2300 ± 110 s⁻¹ | 6.9e+06 M⁻¹ s⁻¹ | –
CC(=O)N[C@H]1[C@@H](OP(=O)(O)OP(=O)(O)OC[C@H]2O[C@@H](n3ccc(=O)[nH]c3=O)[C@H](O)[C@@H]2O)O[C@H](C)[C@@H](N)[C@@H]1O [UDP-4-amino, UDP-2-acetamido-4-amino-2,4,6-trideoxy-α-D-glucose] | – | – | – | – | – | – | Km [4]: 4300 ± 140 µM
PglE (Campylobacter jejuni subsp. jejuni NCTC 11168 = ATCC 700819) | – | – | – | – | – | – | Km [5]: 366 ± 57 µM; kcat [5]: 2.4 ± 0.1 s⁻¹; kcat/Km [5]: 6600 M⁻¹ s⁻¹; Km [6]: 11,000 ± 340 μM; kcat [6]: 0.028 ± 0.0003 s⁻¹; kcat/Km [6]: 2.6 M⁻¹ s⁻¹
